Screening results: PubChem, The Scripps Research Institute Molecular Screening Center
This is a sample that favours compounds with a hit; in the whole collection about 2.5% have one here.
TRPML3 ag – human TRPML3 channel agonists, primary screen, cell-based, HEK293 TRPML3-YFP, Fluo-8 calcium fluorescence, 3 µM | 100% = the carbachol control signal | activation, % at 3 µM | 220,000 tested, 0.29% active;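 active means activation above its plate's cutoff, the mean activation of the plate's test wells plus 3 SD, cut at about 12% in these data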;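 further: 0% = DMSO only wells and 100% = carbachol wells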
Target sequence (Q8TDD5 whole entry, looked up): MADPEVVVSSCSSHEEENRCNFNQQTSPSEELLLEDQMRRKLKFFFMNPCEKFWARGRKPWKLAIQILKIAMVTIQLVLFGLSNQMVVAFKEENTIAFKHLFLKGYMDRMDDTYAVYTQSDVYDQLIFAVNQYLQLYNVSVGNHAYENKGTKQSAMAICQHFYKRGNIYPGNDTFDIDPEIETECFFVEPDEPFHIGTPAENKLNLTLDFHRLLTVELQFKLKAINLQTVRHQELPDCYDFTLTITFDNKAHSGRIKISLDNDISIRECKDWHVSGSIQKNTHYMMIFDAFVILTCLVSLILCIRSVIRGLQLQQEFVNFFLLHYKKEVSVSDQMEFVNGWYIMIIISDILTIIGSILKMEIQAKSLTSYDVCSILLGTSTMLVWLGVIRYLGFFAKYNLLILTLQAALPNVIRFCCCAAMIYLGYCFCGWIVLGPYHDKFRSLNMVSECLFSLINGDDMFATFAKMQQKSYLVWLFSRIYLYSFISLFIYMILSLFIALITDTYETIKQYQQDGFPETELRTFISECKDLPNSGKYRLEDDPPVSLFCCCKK
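Material: TRPML3-YFP stable HEK293 cells | Dosing: One concentration, 3 µM nominal, 0.3% DMSO | Timing: 125 s total fluorescence read per well | Technique: Fluo-8 calcium dye fluorescence, ex 470-495, em 515-575 nm | Measure: Percent activation from peak-to-basal fluorescence ratio, scaled between DMSO and carbachol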
OX1R antag-1 – OX1R (HCRTR1) antagonists, primary screen, fluorescence, CHO/OX1R cells, Fluo-8 calcium, orexin A | 330,000 tested, 0.43% active | AID 434989, 2010 | Fluo-8 calcium fluorescence | inhibition, % at 5 µM;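 active means inhibition above its plate's threshold, mean inhibition of all tested compounds on the plate plus 3 SD, cut at about 37% in these data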;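 further: 0% = orexin A challenge wells and 100% = SB-334867-A antagonist wells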
CHO parental Ca – ATP-evoked calcium signal inhibitors, parental CHO, primary screen, counter-screen for OX1R antagonist project, cell-based, fluorescence, Fluo-8 calcium dye; 330,000 tested, 0.63% active; parental CHO-K1, ATP-induced calcium, Fluo-8 fluorescence; inhibition, % at 5.6 µM;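 active means inhibition above that plate's mean sample inhibition plus 3 SD, cut at about 26% in these data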;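 further: 0% = ATP-challenged DMSO wells and 100% = DMSO wells without ATP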
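Assay system – parental CHO cells · Reagent – ATP stimulus · Detection – intracellular calcium via Fluo-8 no-wash fluorescent dye · Evaluation – percent inhibition of ATP-evoked calcium rise, normalized to controls · Controls – ATP wells versus no-ATP DMSO wells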
zfTRPN1 agonist – zebrafish TRPN1 channel agonists, primary screen, cell-based, HEK293, calcium fluorescence. transient receptor potential cation channel N1 (TRPN1/NompC), Danio rerio. HEK293 zebrafish TRPN1-YFP, Fluo-8 calcium fluorescence; 100% = response to 87 µM carbachol. activation, % at 3 µM. 220,000 tested, 0.18% active;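 active means activation above its plate's cutoff, the mean activation of test wells on that plate plus 3 SD, cut at about 19% in these data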;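 further: 0% = DMSO alone and 100% = 87 µM carbachol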
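Material: zebrafish TRPN1-YFP in HEK293 cells. Doses: one dose of 3 µM, 0.3% DMSO. Incubation: dye 1 h 37 °C plus 30 min RT. Measured by: intracellular calcium fluorescence with Fluo-8.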
OX1R antag-2 – antagonists of human orexin 1 receptor (OX1R). Orexin/Hypocretin receptor type 1 (Homo sapiens), O43613. OX1R-expressing cells, FRET antagonist read-out. inhibition, % at 6.6 µM. 330,000 tested, 1.8% active. AID 485270, 2010; in the data active means inhibition mostly above about 38%, no sharp cut-off; inactive means mostly below about 40%;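 further: 0% = agonist challenge alone and 100% = reference antagonist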
* = called active by the depositor.

`O=C(NCc1ccccn1)c1ccc([N+](=O)[O-])cc1` gave TRPML3 ag 0.3, OX1R antag-1 -14.2, CHO parental Ca -5.6, zfTRPN1 agonist 1.3 and OX1R antag-2 30.6.
For Cc1cc(NC(=O)c2ccccc2Cl)ccc1NC(=O)c1ccccc1Cl the results were OX1R antag-1 -9.6, CHO parental Ca 2.1 and OX1R antag-2 6.5.
`COc1ccccc1C(=O)Nc1ccc2c3c(cccc13)CC2` gave TRPML3 ag 0.4, OX1R antag-1 7.9, CHO parental Ca -19.3, zfTRPN1 agonist -0.5 and OX1R antag-2 60.7*.
For Cc1cccn2c(=O)c3cc(C(=O)NCCN4CCOCC4)c(=N)n(CCN4CCOCC4)c3nc12 the results were OX1R antag-1 -0.6, CHO parental Ca 1.3 and OX1R antag-2 53.1*.
For CC(=O)NNC(=S)NC(=O)C(c1ccccc1)c1ccccc1 the results were TRPML3 ag -0.2, OX1R antag-1 -18.0, CHO parental Ca -15.8, zfTRPN1 agonist -2.5 and OX1R antag-2 13.0.
`CC(=O)Nc1ccc(NC(=O)COC(=O)c2c(-c3ccccc3)noc2C)cc1` gave OX1R antag-1 -4.7, CHO parental Ca -5.8 and OX1R antag-2 -0.8.
For C#CCOCCOCCOCCNc1nc(OC)nc(N2CCN(C(=O)[C@H](CCC(=O)O)n3cc(C(N)CO)nn3)CC2)n1 (some centres undefined) the results were OX1R antag-1 -7.6, CHO parental Ca 0.7 and OX1R antag-2 34.1.
`Cc1cccc(NC(=O)c2ccc(Cl)c(S(=O)(=O)N3CCc4ccccc43)c2)n1` gave OX1R antag-1 27.2, CHO parental Ca -13.7 and OX1R antag-2 34.5*.
NS(=O)(=O)c1ccc(N=Nc2ccc(=O)[nH]c2O)cc1 was read as TRPML3 ag 0.3, OX1R antag-1 -17.4, CHO parental Ca 5.6, zfTRPN1 agonist 0.7 and OX1R antag-2 74.4*.
Screening COc1ccc(NC(=S)N/N=C/c2cccn2Cc2ccc(F)cc2)cc1 returned TRPML3 ag -0.3, OX1R antag-1 -13.8, CHO parental Ca -15.8, zfTRPN1 agonist -0.9 and OX1R antag-2 36.8.
Screening O=Cc1ccnc(-c2ccc(OC(=O)c3ccco3)cc2)n1 returned TRPML3 ag 1.0, OX1R antag-1 -15.0, CHO parental Ca -7.8, zfTRPN1 agonist 1.1 and OX1R antag-2 -0.6.
COc1ccc(Cn2nnnc2CN(Cc2cc3ccc(C)cc3[nH]c2=O)C2CCCC2)cc1 was read as TRPML3 ag 1.0, OX1R antag-1 -1.3, CHO parental Ca -29.0, zfTRPN1 agonist -0.2 and OX1R antag-2 43.2*.
For O=C(COC(=O)Cc1ccccc1[N+](=O)[O-])NNC(=O)c1ccc([N+](=O)[O-])cc1 the results were OX1R antag-1 -12.9, CHO parental Ca -4.7 and OX1R antag-2 36.0*.
COc1ccc(CCNC(=O)c2ccc3ccccc3n2)cc1OC was read as TRPML3 ag 0.1, OX1R antag-1 -27.7, CHO parental Ca -8.7, zfTRPN1 agonist -0.2 and OX1R antag-2 19.4.
Screening O=C(COc1ccccc1)N/N=C/c1ccc([N+](=O)[O-])o1 returned TRPML3 ag 0.8, OX1R antag-1 -7.5, CHO parental Ca 0.0, zfTRPN1 agonist 1.6 and OX1R antag-2 53.1.
For Nc1ccc(-c2c3ccc(=O)cc-3oc3cc(O)ccc23)c(C(=O)O)c1 the results were OX1R antag-1 87.1*, CHO parental Ca 57.6* and OX1R antag-2 62.6*.
For Cc1ccc(SCC(=O)Nc2ccc(S(N)(=O)=O)cc2)cc1 the results were TRPML3 ag -0.1, OX1R antag-1 4.3, CHO parental Ca -4.5, zfTRPN1 agonist -0.1 and OX1R antag-2 4.0.
For O=C1C=CC(=O)N1c1cccc(-c2ccccc2)c1 the results were TRPML3 ag 0.0, OX1R antag-1 44.8*, CHO parental Ca 26.9, zfTRPN1 agonist 1.8 and OX1R antag-2 24.0.
`O=C(CSc1ncc(-c2ccc(F)cc2)n1Cc1ccco1)Nc1ccc2c(c1)OCO2` gave TRPML3 ag -1.1, OX1R antag-1 29.3, CHO parental Ca 37.9*, zfTRPN1 agonist -3.3 and OX1R antag-2 43.2.
CCC1CCCCN1C(=O)COC(=O)COc1ccc(Br)cc1 (centres undefined) was read as OX1R antag-1 5.1, CHO parental Ca -4.7 and OX1R antag-2 9.0.
For COc1cc2ccccc2cc1C(=O)Nc1cc(C)ccn1 the results were OX1R antag-1 -14.9, CHO parental Ca -23.7 and OX1R antag-2 53.1*.
Screening CC(=O)NCCc1nc2cc(NC(=O)COc3cccc(C)c3)ccc2n1C returned OX1R antag-1 -3.4, CHO parental Ca 5.7 and OX1R antag-2 14.9.
`CC(=O)N(C1=C(Cl)C(=O)c2ccccc2C1=O)C1CCCCC1` gave TRPML3 ag 0.6, OX1R antag-1 22.0, CHO parental Ca 37.9*, zfTRPN1 agonist -1.1 and OX1R antag-2 71.1*.
CC(=O)Cc1nsc(NC(=O)c2ccc(-c3ccc(F)cc3)o2)n1 was read as TRPML3 ag 0.5, OX1R antag-1 8.5, CHO parental Ca -19.3, zfTRPN1 agonist 1.0 and OX1R antag-2 60.8*.
Cc1cccn2c(=O)c3cc(C(=O)NCC4CCCO4)c(=N)n(Cc4cccnc4)c3nc12 (centres undefined) was read as TRPML3 ag 0.4, OX1R antag-1 -24.2, CHO parental Ca -3.3, zfTRPN1 agonist 0.7 and OX1R antag-2 60.0*.
COc1ccccc1NC(=O)C1CCCN1C(=O)NC1CCCCC1 (centres undefined) was read as OX1R antag-1 -14.4, CHO parental Ca -7.5 and OX1R antag-2 8.9.
CCOc1ccc(NC(=O)CCC(=O)NNC(=O)Nc2cccc(Cl)c2)cc1 was read as TRPML3 ag 0.8, OX1R antag-1 -9.1, CHO parental Ca -14.8, zfTRPN1 agonist -0.3 and OX1R antag-2 5.4.
`Cn1c(O)c(N=NC(=O)CNC(=O)c2cccnc2)c2ccccc21` gave OX1R antag-1 -10.7, CHO parental Ca -7.2 and OX1R antag-2 42.6*.
For O/N=C(\c1ccc(Cl)cc1)c1cc2ccccc2o1 the results were TRPML3 ag -1.5, OX1R antag-1 -9.7, CHO parental Ca 32.6*, zfTRPN1 agonist -1.4 and OX1R antag-2 13.3.
O=C(NCc1cccs1)C(NS(=O)(=O)c1cccc2nsnc12)c1ccccc1 (centres undefined) was read as TRPML3 ag -0.8, OX1R antag-1 -26.8, CHO parental Ca -18.4, zfTRPN1 agonist -0.2 and OX1R antag-2 49.2*.
